Laboratory results from ChEMBL document CHEMBL2311491, “Development of new cyclic plasmin inhibitors with excellent potency and selectivity” (J Med Chem, 2013).
pIC50, pKi: −log10 of the molar value.

Columns and labels:
Cytochrome P450 2D6 = Cytochrome P450 2D6 (Homo sapiens, UniProt P10635); test: Inhibition of human recombinant CYP2D6 expressed in Trichoplusia ni BTI-TN-5B1-4 cells preincubated for 15 mins measured after 45 mins by spectrofluorimetry; assay type: ADME, cell-based
[1] = target: Tissue-type plasminogen activator (Homo sapiens, UniProt P00750); test: Inhibition of human tPA
Plasma [2] = test: Anticoagulant activity in human plasma assessed as concentration required to activated partial thromboplastin time; assay type: functional
Procedure, shortened: (§1)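 Clotting time measured in human plasma spiked with inhibitor. Value reported as EC200, the concentration that doubles the clotting time.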

Coagulation factor XII = Coagulation factor XII (Homo sapiens, UniProt P00748); test: Inhibition of human FXIIa
Plasma kallikrein = Plasma kallikrein (Homo sapiens, UniProt P03952); test: Inhibition of human plasma kallikrein using H-D-Pro-Phe-Arg-pNA as substrate after 5 to 10 mins by micro plate reader analysis
Cytochrome P450 2C9 = Cytochrome P450 2C9 (Homo sapiens, UniProt P11712); test: Inhibition of human recombinant CYP2C9 expressed in Trichoplusia ni BTI-TN-5B1-4 cells preincubated for 15 mins measured after 45 mins by spectrofluorimetry; assay type: ADME, cell-based
[3] = target: L-type Ca channel, dihydropyridine site (Rattus norvegicus, UniProt P22002+P27732+Q02485); test: Displacement of [3H]nitrendipine from wistar rat Ca channel L-type dihydropyridine receptor at 10 uM; details: probe [3H]nitrendipine
Procedure, shortened: (§2)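 Radioligand binding to the ion channel with test compound at 10 μM. Result expressed as % binding; negative values are read as no binding. Assays run by a contract laboratory.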

[4] = target: L-type Ca channel, benzothiazepine site (Rattus norvegicus, UniProt P22002+P27732+Q02485); test: Displacement of [3H]diltiazem from wistar rat Ca channel L-type benzothiazepine receptor at 10 uM; details: probe [3H]diltiazem; procedure, shortened: as §2
Kallikrein-1 = Kallikrein-1 (Homo sapiens, UniProt P06870); test: Inhibition of urinary kallikrein (unknown origin)
[5] = Metabolic stability in human liver microsomes assessed as degradation after 60 mins; assay type: ADME, Microsome; details: read-out: Drug degradation
[6] = target: L-type Ca channel, phenylalkylamine site (Rattus norvegicus, UniProt P22002+P27732+Q02485); test: Displacement of [3H](-)-desmethoxyverapamil from wistar rat Ca channel L-type phenylalkylamine receptor at 10 uM; details: probe [3H](-)-desmethoxyverapamil; procedure, shortened: as §2
[7] = target: Cytochrome P450 2C19 (Homo sapiens) (UniProt P33261); test: Inhibition of human recombinant CYP2C19 expressed in Trichoplusia ni BTI-TN-5B1-4 cells preincubated for 15 mins measured after 30 mins by spectrofluorimetry
Cytochrome P450 3A4 = Cytochrome P450 3A4 (Homo sapiens, UniProt P08684); test: Inhibition of human recombinant CYP3A4 expressed in Trichoplusia ni BTI-TN-5B1-4 cells preincubated for 15 mins measured after 30 mins by spectrofluorimetry; assay type: ADME, cell-based
[8] = Thermodynamic solubility of the compound in 0.9% saline; assay type: physicochemical; details: read-out: Therm_solubility
Plasma [9] = test: Anticoagulant activity in human plasma assessed as concentration required to prothrombin time; assay type: functional; procedure, shortened: as §1
Plasminogen = Plasminogen (Homo sapiens, UniProt P00747); test: Inhibition of human plasmin protease domain using Tos-Gly-Pro-Lys-pNA as substrate by micro plate reader analysis
[10] = target: Cytochrome P450 1A2 (Homo sapiens) (UniProt P05177); test: Inhibition of human recombinant CYP1A2 expressed in Trichoplusia ni BTI-TN-5B1-4 cells preincubated for 15 mins measured after 45 mins by spectrofluorimetry
Coagulation factor IX = Coagulation factor IX (Homo sapiens, UniProt P00740); test: Inhibition of human FIXa
[11] = target: Complement C1s subcomponent (Homo sapiens, UniProt P09871); test: Inhibition of human C1s
Serine protease 1 = Serine protease 1 (Homo sapiens, UniProt P07477); test: Inhibition of human trypsin
Rattus norvegicus = organism: Rattus norvegicus; test: Displacement of [3H]batrachotoxinin from wistar rat Na channel at 10 uM
Procedure, shortened: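 Single-point radioligand binding screen at 10 μM test compound, run by a contract lab under its own protocol. Read-out is percent binding, where negative values mean no binding.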

Plasma [12] = test: Anticoagulant activity in human plasma assessed as tPA-induced fibrinolysis; assay type: functional; details: in the assay text read “Antifibrinolytic activity” for “Anticoagulant activity”
Procedure, shortened: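 tPA-induced fibrinolysis in human plasma. Value reported as EC200, the inhibitor concentration that doubles the clot-to-lysis time.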

hERG (KCNH2) = hERG (KCNH2) (Homo sapiens, UniProt Q12809); test: Displacement of [3H]astemizole from human ERG channel at 10 uM; details: probe [3H]astemizole; procedure, shortened: as §2
[13] = target: Vitamin K-dependent protein C (Homo sapiens, UniProt P04070); test: Inhibition of human activated protein C using H-D-Lys(Cbz)-Pro-Arg-pNA as substrate after 5 to 10 mins by micro plate reader analysis
Coagulation factor XI = Coagulation factor XI (Homo sapiens, UniProt P03951); test: Inhibition of human FXIa
Coagulation factor X = Coagulation factor X (Homo sapiens, UniProt P00742); test: Inhibition of human factor Xa using CH3OCO-D-Cha-Gly-Arg-pNA as substrate after 5 to 10 mins by micro plate reader analysis
[14] = Fraction unbound in human plasma; assay type: ADME, cell-free
Trypsin = Trypsin (Sus scrofa, UniProt P00761); test: Inhibition of pig trypsin using CH3SO2-D-Cha-Gly-Arg-pNA as substrate after 5 to 10 mins by micro plate reader analysis
[15] = target: Urokinase-type plasminogen activator (Homo sapiens, UniProt P00749); test: Inhibition of human uPA
[16] = target: Complement C1r subcomponent (Homo sapiens, UniProt P00736); test: Inhibition of human C1r
Plasma [17] = test: Anticoagulant activity in human plasma assessed as concentration required to thrombin time; assay type: functional; procedure, shortened: as §1
Prothrombin = Prothrombin (Homo sapiens, UniProt P00734); test: Inhibition of human thrombin using CH3SO2-D-Cha-Gly-Arg-pNA as substrate after 5 to 10 mins by micro plate reader analysis

Kallikrein-1, sequence (P06870 whole entry): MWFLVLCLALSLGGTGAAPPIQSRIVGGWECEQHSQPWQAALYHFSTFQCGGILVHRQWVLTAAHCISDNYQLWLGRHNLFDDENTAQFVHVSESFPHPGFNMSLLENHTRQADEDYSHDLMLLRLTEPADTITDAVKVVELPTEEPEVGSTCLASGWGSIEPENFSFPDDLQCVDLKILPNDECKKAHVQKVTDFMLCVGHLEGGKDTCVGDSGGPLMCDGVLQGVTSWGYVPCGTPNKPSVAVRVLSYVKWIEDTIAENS
Cytochrome P450 2C19 (Homo sapiens), sequence (P33261 whole entry, looked up): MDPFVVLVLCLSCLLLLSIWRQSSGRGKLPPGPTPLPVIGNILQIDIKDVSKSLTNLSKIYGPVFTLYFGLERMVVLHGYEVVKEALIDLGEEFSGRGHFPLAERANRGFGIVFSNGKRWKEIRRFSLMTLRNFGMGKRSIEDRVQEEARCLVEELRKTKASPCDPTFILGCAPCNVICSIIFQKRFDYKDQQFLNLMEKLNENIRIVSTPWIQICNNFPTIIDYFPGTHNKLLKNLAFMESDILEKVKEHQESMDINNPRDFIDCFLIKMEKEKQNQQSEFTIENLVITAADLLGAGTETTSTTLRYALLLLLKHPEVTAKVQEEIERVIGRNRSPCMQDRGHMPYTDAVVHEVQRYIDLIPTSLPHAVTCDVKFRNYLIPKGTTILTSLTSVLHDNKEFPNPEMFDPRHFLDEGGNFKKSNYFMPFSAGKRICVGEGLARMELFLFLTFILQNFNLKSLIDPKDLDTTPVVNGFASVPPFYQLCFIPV
Complement C1r subcomponent, sequence (P00736 18-463 limits assumed): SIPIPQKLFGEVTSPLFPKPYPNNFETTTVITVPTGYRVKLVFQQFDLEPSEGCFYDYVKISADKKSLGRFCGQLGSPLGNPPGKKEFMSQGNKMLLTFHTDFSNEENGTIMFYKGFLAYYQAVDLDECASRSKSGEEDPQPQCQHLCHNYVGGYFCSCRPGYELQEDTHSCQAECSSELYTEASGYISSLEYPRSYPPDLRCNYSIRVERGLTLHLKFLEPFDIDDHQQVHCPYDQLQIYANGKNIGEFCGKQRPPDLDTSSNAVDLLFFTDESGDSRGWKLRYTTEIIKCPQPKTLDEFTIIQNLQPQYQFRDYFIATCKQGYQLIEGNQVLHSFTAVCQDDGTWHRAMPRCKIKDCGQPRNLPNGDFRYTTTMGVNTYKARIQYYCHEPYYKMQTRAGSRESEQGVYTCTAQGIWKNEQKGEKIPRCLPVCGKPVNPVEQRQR
Complement C1r subcomponent, sequence (P00736 464-705 limits assumed): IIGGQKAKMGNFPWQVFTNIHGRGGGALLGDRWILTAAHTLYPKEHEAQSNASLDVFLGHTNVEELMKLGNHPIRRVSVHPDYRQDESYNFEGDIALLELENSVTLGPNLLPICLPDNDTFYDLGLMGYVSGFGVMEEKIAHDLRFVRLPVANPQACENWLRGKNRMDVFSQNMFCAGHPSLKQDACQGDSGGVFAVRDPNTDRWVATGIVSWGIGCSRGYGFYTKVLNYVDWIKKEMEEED
Trypsin, sequence (P00761 whole entry): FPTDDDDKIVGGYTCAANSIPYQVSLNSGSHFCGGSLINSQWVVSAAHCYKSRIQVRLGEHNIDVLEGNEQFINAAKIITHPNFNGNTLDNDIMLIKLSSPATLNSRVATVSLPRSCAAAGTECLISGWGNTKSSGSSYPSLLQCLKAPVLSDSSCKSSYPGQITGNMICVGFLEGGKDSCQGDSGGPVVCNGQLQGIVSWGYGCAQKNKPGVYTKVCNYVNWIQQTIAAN
Cytochrome P450 2C9, sequence (P11712 whole entry): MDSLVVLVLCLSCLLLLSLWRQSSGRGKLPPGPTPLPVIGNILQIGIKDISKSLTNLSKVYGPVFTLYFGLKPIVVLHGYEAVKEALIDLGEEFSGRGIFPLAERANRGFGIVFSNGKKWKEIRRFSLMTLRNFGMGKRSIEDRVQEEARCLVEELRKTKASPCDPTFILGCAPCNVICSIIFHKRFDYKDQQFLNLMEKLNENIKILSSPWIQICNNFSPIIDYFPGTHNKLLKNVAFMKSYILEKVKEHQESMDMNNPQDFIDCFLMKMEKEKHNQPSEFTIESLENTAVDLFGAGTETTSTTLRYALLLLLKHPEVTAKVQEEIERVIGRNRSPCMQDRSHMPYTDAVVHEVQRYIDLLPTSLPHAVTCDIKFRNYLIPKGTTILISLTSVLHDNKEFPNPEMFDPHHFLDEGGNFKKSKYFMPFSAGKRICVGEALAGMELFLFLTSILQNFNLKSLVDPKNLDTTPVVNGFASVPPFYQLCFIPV
Serine protease 1, sequence (P07477 whole entry): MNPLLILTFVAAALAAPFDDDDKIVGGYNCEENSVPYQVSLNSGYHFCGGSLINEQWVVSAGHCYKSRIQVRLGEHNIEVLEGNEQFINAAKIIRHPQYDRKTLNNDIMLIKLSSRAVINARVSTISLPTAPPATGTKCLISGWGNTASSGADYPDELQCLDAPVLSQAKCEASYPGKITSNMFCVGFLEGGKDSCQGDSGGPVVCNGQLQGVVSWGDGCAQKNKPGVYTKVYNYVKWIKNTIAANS
hERG (KCNH2), sequence (Q12809 whole entry): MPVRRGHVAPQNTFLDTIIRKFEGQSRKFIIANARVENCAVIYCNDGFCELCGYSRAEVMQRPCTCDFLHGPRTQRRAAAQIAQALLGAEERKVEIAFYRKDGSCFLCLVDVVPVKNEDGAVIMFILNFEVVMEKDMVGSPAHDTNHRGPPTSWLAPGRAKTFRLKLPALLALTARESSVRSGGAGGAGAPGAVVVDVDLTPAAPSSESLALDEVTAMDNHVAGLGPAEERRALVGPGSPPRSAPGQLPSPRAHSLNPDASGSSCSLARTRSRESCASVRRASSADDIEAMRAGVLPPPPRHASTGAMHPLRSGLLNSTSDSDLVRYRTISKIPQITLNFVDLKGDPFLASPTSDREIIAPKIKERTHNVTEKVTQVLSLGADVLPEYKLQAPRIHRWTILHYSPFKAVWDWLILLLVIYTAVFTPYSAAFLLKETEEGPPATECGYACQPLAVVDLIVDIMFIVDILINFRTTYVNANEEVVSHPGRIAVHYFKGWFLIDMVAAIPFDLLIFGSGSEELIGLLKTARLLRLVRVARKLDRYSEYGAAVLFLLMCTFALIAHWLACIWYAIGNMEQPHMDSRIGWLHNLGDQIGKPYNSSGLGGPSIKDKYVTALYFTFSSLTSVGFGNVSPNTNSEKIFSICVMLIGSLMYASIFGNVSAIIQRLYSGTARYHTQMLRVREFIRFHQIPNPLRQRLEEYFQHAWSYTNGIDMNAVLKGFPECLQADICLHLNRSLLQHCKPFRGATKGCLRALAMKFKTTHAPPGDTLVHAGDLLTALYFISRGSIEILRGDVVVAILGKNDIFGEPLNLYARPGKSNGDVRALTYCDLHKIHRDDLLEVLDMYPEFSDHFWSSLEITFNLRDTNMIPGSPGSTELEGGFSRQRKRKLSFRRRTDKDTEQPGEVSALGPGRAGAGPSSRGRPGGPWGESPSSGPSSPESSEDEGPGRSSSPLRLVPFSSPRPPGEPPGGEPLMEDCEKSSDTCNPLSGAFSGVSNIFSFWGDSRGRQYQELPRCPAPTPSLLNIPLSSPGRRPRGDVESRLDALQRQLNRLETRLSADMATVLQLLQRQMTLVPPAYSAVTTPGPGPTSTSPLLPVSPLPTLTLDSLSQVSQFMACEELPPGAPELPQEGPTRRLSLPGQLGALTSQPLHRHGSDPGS
Vitamin K-dependent protein C, sequence (P04070 43-197 limits assumed): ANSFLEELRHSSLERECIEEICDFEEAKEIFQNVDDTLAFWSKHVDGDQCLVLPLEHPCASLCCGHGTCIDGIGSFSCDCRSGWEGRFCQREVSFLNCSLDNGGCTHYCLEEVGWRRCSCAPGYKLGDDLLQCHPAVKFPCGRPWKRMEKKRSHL
Vitamin K-dependent protein C, sequence (P04070 212-461 limits assumed): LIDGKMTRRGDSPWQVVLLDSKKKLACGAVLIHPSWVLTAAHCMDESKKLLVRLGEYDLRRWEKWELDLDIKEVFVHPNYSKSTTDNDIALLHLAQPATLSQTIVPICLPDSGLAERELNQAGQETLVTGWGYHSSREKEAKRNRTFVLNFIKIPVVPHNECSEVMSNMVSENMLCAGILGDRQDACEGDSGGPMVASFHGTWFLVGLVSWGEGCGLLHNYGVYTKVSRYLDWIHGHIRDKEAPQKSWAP
Coagulation factor IX, sequence (P00740 47-191 limits assumed): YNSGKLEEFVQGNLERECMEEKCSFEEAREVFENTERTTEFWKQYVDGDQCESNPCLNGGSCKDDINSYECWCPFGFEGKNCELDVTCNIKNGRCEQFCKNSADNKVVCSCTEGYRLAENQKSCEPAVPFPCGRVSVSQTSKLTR
Coagulation factor IX, sequence (P00740 227-461 limits assumed): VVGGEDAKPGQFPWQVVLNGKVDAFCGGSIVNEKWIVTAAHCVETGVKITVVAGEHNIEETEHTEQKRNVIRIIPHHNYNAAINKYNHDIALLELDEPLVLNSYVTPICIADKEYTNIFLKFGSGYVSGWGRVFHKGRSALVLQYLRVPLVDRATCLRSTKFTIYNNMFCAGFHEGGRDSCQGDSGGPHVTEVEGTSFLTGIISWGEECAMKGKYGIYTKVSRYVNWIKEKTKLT
Coagulation factor X, sequence (P00742 41-179 limits assumed): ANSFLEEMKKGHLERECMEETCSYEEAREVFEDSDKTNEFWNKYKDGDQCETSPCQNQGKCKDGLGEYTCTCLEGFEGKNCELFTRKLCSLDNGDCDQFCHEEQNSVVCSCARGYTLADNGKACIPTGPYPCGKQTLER
Coagulation factor X, sequence (P00742 235-488 limits assumed): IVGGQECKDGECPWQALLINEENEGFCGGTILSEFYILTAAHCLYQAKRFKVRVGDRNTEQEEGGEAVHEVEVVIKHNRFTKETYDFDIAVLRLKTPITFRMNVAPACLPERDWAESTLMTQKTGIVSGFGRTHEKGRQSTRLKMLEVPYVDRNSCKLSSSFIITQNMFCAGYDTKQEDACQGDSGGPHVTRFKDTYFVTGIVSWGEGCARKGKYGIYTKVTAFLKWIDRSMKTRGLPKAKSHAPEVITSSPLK

Structure (SMILES)	pIC50 (Cytochrome P450 2D6)	pKi [1]	EC200 (Plasma [2]) [µM]	pKi (Coagulation factor XII)	pIC50 (Cytochrome P450 2C9)	inhibition at 10 µM [3] [%]	inhibition at 10 µM [4] [%]	pKi (Kallikrein-1)	metabolised at 1 h [5] [%]	inhibition at 10 µM [6] [%]	pIC50 [7]	pIC50 (Cytochrome P450 3A4)	solubility thermodynamic [8] [µg/mL]	EC200 (Plasma [9]) [µM]	pIC50 [10]	pKi (Coagulation factor IX)	pKi [11]	pKi (Serine protease 1)	inhibition (Rattus norvegicus) [%]	EC200 (Plasma [12]) [nM]	also measured
N=C(N)c1ccc(CNC(=O)[C@@H]2Cc3ccc(cc3)NC(=O)CCN3CCN(CCC(=O)Nc4ccc(cc4)C[C@@H](NS(=O)(=O)Cc4ccccc4)C(=O)N2)CC3)cc1.O=C(O)C(F)(F)F	< 5.00	< 4.40	>100	< 4.70	< 4.00	-5	-4	5.00	2	3	< 4.00	< 5.00	> 2000	>100	< 4.00	< 5.30	< 4.46	8.08	27	180	pKi (Plasma kallikrein): 6.00; pKi (Plasminogen): 9.70; inhibition at 10 µM (hERG (KCNH2)): 4%; pKi [13]: < 4.82; pKi (Coagulation factor XI): 5.47; pKi (Coagulation factor X): 4.60; fraction unbound [14]: 0.67; pKi (Trypsin): 7.42; pKi [15]: 5.19; pKi [16]: < 4.46; EC200 (Plasma [17]): >100 µM; pKi (Prothrombin): 4.58
N=C(N)c1ccc(CNC(=O)[C@@H]2Cc3ccc(cc3)NC(=O)CN3CCN(CC3)CC(=O)Nc3ccc(cc3)C[C@@H](NS(=O)(=O)Cc3ccccc3)C(=O)N2)cc1.O=C(O)C(F)(F)F	< 4.40	< 4.00	>100	< 4.00	< 4.00	-2	1	< 4.30	0	13	< 4.00	< 4.66	> 2000	>100	< 5.00	< 4.00	< 4.00	7.36	-8	280	inhibition at 10 µM (hERG (KCNH2)): 7%; pKi [13]: < 4.60; pKi (Coagulation factor XI): 5.33; pKi (Coagulation factor X): < 5.00; fraction unbound [14]: 0.61; pKi (Trypsin): 7.20; pKi [15]: 5.05; pKi [16]: < 4.30; EC200 (Plasma [17]): >100 µM; pKi (Prothrombin): 4.86
